Source: ChEMBL document CHEMBL4385610, “Selective Inhibition of Histone Deacetylase 10: Hydrogen Bonding to the Gatekeeper Residue is Implicated” (J Med Chem, 2019)
Active and inactive are the calls of the source. The rule behind the calls is not given here.

Experiments:
[1] = biological target: T1, Polyamine deacetylase HDAC10 (Homo sapiens, UniProt Q969S8); assay: Inhibition of dye-labeled tracer binding to HDAC10 (unknown origin) transfected in human HeLa cells measured after 2 hrs by nano-luciferase reporter gene-based BRET assay; format: cell-based
T1 sequence (Q969S8 whole entry): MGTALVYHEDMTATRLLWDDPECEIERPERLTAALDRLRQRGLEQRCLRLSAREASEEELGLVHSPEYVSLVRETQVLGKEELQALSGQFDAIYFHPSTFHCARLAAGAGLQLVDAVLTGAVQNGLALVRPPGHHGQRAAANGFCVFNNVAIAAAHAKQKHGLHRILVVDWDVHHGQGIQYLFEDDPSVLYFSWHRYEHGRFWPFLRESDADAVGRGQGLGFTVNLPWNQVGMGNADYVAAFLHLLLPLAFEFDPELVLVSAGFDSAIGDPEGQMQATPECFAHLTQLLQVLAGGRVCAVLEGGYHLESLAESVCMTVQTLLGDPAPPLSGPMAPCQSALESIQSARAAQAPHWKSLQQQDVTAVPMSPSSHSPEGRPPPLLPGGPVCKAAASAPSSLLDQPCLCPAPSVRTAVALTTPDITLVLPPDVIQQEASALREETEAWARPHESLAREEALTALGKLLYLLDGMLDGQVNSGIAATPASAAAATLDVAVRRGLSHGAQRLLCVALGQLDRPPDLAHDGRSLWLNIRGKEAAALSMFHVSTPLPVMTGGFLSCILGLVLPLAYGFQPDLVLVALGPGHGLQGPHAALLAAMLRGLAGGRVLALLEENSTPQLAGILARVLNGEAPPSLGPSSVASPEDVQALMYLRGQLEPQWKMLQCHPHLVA

[2] = biological target: T1, Polyamine deacetylase HDAC10; assay: Inhibition of tubastatin-Alexa647-tracer binding to recombinant GST-tagged HDAC10 (unknown origin) measured after 1 hr by TR-FRET assay
[3] = biological target: T2, Protein deacetylase HDAC6 (Homo sapiens, UniProt Q9UBN7); assay: Inhibition of dye-labeled tracer binding to HDAC6 (unknown origin) transfected in human HeLa cells measured after 2 hrs by nano-luciferase reporter gene-based BRET assay; format: cell-based
T2 sequence (Q9UBN7 whole entry): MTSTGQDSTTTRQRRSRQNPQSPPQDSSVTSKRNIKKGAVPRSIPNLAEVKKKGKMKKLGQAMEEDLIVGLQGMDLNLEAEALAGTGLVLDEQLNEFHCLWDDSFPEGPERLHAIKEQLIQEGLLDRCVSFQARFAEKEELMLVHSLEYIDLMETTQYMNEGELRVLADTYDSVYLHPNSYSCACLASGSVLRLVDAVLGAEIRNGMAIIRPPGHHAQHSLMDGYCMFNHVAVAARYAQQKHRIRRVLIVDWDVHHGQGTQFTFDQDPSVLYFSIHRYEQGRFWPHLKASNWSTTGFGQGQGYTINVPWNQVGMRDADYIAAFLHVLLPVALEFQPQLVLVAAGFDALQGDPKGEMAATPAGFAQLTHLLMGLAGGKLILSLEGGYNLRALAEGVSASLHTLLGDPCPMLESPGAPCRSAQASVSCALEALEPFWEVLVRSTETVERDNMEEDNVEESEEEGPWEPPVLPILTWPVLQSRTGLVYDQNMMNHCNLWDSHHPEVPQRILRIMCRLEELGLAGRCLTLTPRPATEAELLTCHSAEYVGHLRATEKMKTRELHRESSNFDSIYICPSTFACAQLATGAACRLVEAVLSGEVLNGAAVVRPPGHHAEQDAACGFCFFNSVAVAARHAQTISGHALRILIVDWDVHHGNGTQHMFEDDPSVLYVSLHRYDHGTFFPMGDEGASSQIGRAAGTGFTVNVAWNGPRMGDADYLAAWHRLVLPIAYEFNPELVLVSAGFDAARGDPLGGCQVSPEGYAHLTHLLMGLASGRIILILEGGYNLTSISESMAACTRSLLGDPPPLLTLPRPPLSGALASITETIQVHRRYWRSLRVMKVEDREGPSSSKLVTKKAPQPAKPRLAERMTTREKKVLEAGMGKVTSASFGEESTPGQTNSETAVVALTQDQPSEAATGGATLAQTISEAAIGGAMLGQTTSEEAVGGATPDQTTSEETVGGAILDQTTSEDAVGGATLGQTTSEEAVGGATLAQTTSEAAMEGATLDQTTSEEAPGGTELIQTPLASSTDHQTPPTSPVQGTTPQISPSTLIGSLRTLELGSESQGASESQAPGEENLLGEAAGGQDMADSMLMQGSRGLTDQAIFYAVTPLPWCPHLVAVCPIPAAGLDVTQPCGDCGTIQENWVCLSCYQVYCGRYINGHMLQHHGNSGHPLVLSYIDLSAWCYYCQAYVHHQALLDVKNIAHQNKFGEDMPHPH
In short: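 Live-cell target engagement by BRET: cells overexpressing nano-luciferase-tagged HDAC6 or HDAC10 are given a dye-labelled tracer and the nano-luciferase substrate, and a competing binder disrupts BRET. pIC50 comes from pooled data of two biological replicates, each run in triplicate. The selectivity fold is taken from the HDAC10 and HDAC6 BRET values.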

[4] = biological target: Histone deacetylase 3/Nuclear receptor corepressor 2 (HDAC3/NCoR2) (Homo sapiens, UniProt O15379); assay: Inhibition of human recombinant full length C-terminal His-tagged HDAC3 (1 to 428 residues)/N-terminal GST-tagged NCOR2 (395 to 489 residues) expressed in baculovirus infected insect cells measured after 40 mins by HDAC-Glo1/2 luminescent assay
Histone deacetylase 8 = biological target: T3, Histone deacetylase 8 (Homo sapiens, UniProt Q9BY41); assay: Inhibition of recombinant human full length C-terminal His-tagged HDAC8 expressed in baculovirus infected insect cells measured after 40 mins by HDAC-Glo1/2 luminescent assay
T3 sequence (Q9BY41 whole entry): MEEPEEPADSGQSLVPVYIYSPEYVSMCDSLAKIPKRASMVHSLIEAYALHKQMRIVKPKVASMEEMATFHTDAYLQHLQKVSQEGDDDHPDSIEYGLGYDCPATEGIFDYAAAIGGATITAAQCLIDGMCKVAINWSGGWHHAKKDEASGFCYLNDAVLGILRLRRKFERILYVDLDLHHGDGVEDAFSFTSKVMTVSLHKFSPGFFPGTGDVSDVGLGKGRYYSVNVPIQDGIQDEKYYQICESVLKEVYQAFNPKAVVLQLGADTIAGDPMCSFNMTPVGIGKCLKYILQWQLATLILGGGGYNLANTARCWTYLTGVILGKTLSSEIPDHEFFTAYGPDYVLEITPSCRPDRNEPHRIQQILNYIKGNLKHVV

Histone deacetylase 2 = Histone deacetylase 2 (Homo sapiens, UniProt Q92769); assay: Inhibition of recombinant full-length C-terminal His-tagged human HDAC2 expressed in baculovirus infected Sf9 insect cells measured after 40 mins by HDAC-Glo1/2 luminescent assay; format: cell-based
Histone deacetylase 1 = Histone deacetylase 1 (Homo sapiens, UniProt Q13547); assay: Inhibition of recombinant full-length C-terminal FLAG-fused/His-tagged human HDAC1 expressed in baculovirus infected Sf9 insect cells measured after 40 mins by HDAC-Glo1/2 luminescent assay
[5] = biological target: T4, Protein deacetylase HDAC6 (Homo sapiens) (UniProt Q9UBN7); assay: Inhibition of HDAC6 in human BE(2)-C cells assessed as increase in tubulin acetylation at 10 uM measured after 24 hrs by Western blot analysis; format: cell-based
T4 sequence (whole entry): T2 sequence (Q9UBN7 whole entry)
In short: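 In the neuroblastoma BE(2)-C line, HDAC6 inhibition is read as tubulin acetylation by Western blot, comparing acetylated tubulin with total tubulin.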

Histone deacetylase 3/Nuclear receptor corepressor 2 (HDAC3/NCoR2), sequence (O15379 whole entry, the tested form may be a part): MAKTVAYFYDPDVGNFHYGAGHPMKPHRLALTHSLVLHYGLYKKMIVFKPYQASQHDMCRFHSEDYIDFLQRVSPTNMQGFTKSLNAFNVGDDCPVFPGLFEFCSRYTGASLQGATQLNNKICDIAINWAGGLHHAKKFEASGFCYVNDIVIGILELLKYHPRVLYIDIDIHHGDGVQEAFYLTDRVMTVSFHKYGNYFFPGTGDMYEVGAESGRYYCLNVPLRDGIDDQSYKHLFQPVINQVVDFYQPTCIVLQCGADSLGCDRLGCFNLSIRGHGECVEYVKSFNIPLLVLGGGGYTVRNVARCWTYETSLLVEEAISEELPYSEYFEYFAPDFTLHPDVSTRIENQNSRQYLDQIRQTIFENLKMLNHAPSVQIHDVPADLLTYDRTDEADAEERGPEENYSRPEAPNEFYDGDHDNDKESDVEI
Histone deacetylase 3/Nuclear receptor corepressor 2 (HDAC3/NCoR2), sequence (Q9Y618 whole entry, further chain, the tested form may be a part): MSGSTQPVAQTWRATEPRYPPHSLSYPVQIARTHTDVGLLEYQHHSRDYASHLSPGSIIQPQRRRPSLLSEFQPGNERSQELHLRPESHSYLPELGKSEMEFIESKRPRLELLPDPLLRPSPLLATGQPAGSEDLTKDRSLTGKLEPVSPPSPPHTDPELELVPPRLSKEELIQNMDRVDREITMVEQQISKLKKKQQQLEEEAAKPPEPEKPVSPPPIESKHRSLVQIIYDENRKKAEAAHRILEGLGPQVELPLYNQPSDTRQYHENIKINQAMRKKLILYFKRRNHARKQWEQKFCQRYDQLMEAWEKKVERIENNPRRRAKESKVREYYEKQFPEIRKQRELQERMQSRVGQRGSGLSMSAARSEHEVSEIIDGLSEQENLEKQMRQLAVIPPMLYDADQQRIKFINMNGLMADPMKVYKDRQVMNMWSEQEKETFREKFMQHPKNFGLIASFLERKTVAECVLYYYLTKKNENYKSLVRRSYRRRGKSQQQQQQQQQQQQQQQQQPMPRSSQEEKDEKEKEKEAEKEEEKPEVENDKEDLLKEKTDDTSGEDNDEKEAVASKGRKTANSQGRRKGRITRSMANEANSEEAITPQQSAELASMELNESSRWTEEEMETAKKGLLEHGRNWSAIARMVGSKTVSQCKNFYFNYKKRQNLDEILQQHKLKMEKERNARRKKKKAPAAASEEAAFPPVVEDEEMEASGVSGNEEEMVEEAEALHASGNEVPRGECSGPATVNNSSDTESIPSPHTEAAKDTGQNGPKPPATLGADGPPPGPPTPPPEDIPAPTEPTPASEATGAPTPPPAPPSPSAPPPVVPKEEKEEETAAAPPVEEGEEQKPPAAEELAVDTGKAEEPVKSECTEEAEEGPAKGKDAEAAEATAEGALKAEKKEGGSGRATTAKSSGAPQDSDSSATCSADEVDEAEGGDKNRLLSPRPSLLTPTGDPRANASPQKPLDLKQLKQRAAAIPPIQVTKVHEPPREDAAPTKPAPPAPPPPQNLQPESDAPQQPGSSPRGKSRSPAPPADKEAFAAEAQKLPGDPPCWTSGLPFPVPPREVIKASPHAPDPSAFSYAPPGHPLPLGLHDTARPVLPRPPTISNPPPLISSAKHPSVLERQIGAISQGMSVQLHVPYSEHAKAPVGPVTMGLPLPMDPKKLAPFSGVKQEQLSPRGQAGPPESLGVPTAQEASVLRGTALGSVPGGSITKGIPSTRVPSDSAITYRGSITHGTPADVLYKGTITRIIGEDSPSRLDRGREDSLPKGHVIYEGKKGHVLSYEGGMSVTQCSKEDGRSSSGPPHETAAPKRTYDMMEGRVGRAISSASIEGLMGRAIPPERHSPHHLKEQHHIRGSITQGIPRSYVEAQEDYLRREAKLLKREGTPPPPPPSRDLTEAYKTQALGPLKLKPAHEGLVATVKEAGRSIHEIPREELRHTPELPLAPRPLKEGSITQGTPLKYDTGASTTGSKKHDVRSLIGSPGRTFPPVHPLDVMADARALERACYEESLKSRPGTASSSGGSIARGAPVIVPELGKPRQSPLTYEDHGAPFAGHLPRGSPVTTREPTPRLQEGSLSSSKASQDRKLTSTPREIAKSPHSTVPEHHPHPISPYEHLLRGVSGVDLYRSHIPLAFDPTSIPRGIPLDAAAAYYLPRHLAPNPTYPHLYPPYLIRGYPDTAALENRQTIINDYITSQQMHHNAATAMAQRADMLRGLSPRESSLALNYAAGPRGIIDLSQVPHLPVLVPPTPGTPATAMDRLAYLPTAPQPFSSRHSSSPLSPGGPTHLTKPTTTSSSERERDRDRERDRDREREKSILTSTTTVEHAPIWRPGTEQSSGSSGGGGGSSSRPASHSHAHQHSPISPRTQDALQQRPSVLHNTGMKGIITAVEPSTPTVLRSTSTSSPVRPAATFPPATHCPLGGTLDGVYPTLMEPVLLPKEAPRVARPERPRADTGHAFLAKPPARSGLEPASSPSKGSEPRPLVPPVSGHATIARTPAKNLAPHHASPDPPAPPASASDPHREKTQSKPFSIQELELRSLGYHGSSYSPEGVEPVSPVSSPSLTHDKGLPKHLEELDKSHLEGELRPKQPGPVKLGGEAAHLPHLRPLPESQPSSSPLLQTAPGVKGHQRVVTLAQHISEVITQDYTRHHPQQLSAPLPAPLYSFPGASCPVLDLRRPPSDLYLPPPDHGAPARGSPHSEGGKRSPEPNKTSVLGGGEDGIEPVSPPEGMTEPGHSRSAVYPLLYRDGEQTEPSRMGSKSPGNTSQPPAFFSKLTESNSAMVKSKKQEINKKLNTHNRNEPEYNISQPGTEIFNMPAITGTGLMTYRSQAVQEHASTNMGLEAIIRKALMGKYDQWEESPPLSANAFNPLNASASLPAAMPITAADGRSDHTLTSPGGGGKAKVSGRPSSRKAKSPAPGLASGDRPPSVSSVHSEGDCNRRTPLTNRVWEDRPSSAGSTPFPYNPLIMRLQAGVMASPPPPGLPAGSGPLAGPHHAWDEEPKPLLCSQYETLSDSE
Histone deacetylase 1, sequence (Q13547 whole entry, the tested form may be a part): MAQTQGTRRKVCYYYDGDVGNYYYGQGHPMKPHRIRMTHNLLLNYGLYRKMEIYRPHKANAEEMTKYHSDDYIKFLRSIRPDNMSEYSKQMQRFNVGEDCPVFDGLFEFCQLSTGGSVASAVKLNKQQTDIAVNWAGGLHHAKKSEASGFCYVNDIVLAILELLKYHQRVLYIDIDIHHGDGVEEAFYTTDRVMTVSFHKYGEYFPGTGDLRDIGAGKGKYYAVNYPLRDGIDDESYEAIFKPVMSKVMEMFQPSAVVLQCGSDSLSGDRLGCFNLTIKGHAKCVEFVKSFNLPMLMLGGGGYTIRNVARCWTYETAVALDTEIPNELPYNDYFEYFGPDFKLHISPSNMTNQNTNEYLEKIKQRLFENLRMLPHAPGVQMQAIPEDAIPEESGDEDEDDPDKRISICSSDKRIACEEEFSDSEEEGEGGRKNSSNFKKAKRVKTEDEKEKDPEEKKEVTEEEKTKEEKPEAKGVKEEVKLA
Histone deacetylase 2, sequence (Q92769 whole entry, the tested form may be a part): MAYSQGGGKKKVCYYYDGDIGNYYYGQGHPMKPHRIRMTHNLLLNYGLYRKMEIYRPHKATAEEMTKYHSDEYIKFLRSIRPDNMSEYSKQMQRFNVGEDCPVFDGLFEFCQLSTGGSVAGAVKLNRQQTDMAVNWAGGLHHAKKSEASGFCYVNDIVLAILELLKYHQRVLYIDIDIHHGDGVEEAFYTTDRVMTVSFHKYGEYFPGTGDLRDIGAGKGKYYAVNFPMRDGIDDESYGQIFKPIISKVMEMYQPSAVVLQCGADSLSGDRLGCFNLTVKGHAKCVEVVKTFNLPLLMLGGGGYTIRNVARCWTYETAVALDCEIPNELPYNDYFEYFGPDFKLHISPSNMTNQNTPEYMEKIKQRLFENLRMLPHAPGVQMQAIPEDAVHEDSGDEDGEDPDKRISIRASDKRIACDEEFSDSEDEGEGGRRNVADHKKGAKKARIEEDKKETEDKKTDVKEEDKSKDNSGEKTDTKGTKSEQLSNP

C#Cc1cccc(Nc2ncnc3cc(OC)c(OCCCCCCC(=O)NO)cc23)c1 [CUDC-101]
IC50 [1]: 398 nM | IC50 [2]: 126 nM

CC(C)(C)OC(=O)NCc1cn(Cc2ccc(C(=O)NO)cc2)c2ccccc12
IC50 [1]: 251 nM | IC50 [2]: 158 nM | IC50 [3]: 79.4 nM

Cn1cncc1-c1cn(Cc2ccc(C(=O)NO)cc2)c2ccccc12
IC50 [4]: 501 nM | IC50 [1]: 50.1 nM | IC50 [2]: 25.1 nM | IC50 (Histone deacetylase 8): 398 nM | IC50 (Histone deacetylase 2): 3160 nM | IC50 (Histone deacetylase 1): 631 nM | IC50 [3]: 79.4 nM

CN(C)CCc1cn(Cc2ccc(C(=O)NO)cc2)c2ccccc12
IC50 [1]: 25.1 nM | IC50 [2]: 20 nM

CC(=O)N1CCc2c(c3ccccc3n2Cc2ccc(C(=O)NO)cc2)C1
IC50 [1]: 2000 nM | IC50 [2]: 501 nM | IC50 [3]: 79.4 nM

O=C(NO)c1ccc(Cn2c3c(c4ccccc42)CCCC3)cc1
IC50 [1]: 2510 nM | IC50 [2]: 1000 nM | IC50 [3]: 63.1 nM

O=C(NO)c1ccc(CC(=O)N(CCO)c2ccccc2)cc1
IC50 [1]: 316 nM | IC50 [2]: 79.4 nM

O=C(NO)c1ccc(Cn2cc(CCO)c3ccccc32)cc1
IC50 [1]: 200 nM | IC50 [2]: 79.4 nM | IC50 [3]: 31.6 nM

O=C(NO)c1ccc(Cn2c3ccccc3c3ccccc32)cc1
IC50 [1]: 3980 nM | IC50 [2]: 2000 nM | IC50 [3]: 39.8 nM

O=C(NO)c1ccc(Cn2c3c(c4ccccc42)CSCC3)cc1
IC50 [1]: 398 nM | IC50 [2]: 316 nM | IC50 [3]: 126 nM

COCCc1cn(Cc2ccc(C(=O)NO)cc2)c2ccccc12
IC50 [1]: 200 nM | IC50 [2]: 126 nM | IC50 [3]: 63.1 nM

CN1CCc2c(n(Cc3ccc(C(=O)NO)cc3)c3ccccc23)C1
IC50 [4]: 3980 nM | IC50 [1]: 158 nM | IC50 [2]: 200 nM | IC50 (Histone deacetylase 8): 3980 nM | IC50 (Histone deacetylase 2): 25100 nM | IC50 (Histone deacetylase 1): 3160 nM | IC50 [3]: 63.1 nM

CN(C)Cc1nn(Cc2ccc(C(=O)NO)cc2)c2ccccc12
IC50 [4]: 794 nM | IC50 [2]: 20 nM | IC50 (Histone deacetylase 8): 794 nM | IC50 (Histone deacetylase 2): 7940 nM | IC50 (Histone deacetylase 1): 1260 nM | IC50 [3]: 126 nM

CN1CCCC1c1cn(Cc2ccc(C(=O)NO)cc2)c2ccccc12 (racemic)
IC50 [4]: 158 nM | IC50 [1]: 5.01 nM | IC50 [2]: 5.01 nM | IC50 (Histone deacetylase 8): 398 nM | IC50 (Histone deacetylase 2): 2000 nM | IC50 (Histone deacetylase 1): 316 nM | IC50 [3]: 126 nM

O=C(NO)c1ccc(Cn2c3c(c4ccccc42)COCC3)cc1
IC50 [4]: 1260 nM | IC50 [1]: 1000 nM | IC50 [2]: 631 nM | IC50 (Histone deacetylase 8): 794 nM | IC50 (Histone deacetylase 2): 7940 nM | IC50 (Histone deacetylase 1): 1580 nM | IC50 [3]: 20 nM

O=C(CCCCCCNC(=O)c1cnc(N(c2ccccc2)c2ccccc2)nc1)NO [RICOLINOSTAT]
IC50 [1]: 1580 nM | IC50 [2]: 126 nM

CC(C)(C)c1cc2ccccc2n1Cc1ccc(C(=O)NO)cc1
inhibition [5]: Active | IC50 [1]: > 39800 nM | IC50 [2]: 5010 nM | IC50 [3]: 2000 nM

Cn1cc(CNCC2CCN(c3ncc(C(=O)NO)cn3)CC2)c2ccccc21 [QUISINOSTAT]
IC50 [1]: 39.8 nM | IC50 [2]: 10 nM

Cc1c(C)n(Cc2ccc(C(=O)NO)cc2)c2ccccc12
IC50 [4]: 3160 nM | IC50 [1]: 631 nM | IC50 [2]: 316 nM | IC50 (Histone deacetylase 8): 1580 nM | IC50 (Histone deacetylase 2): 12600 nM | IC50 (Histone deacetylase 1): 2510 nM | IC50 [3]: 31.6 nM

O=C(NO)c1ccc(Cn2ccc3ccccc32)cc1
IC50 [1]: 158 nM | IC50 [2]: 63.1 nM | IC50 [3]: 63.1 nM

O=C(NO)c1ccc(Cn2cc(CN3CCCC3)c3ccccc32)cc1
IC50 [4]: 398 nM | IC50 [1]: 3.98 nM | IC50 [2]: 3.98 nM | IC50 (Histone deacetylase 8): 316 nM | IC50 (Histone deacetylase 2): 6310 nM | IC50 (Histone deacetylase 1): 794 nM | IC50 [3]: 158 nM

CC(C)(C)OC(=O)Nc1ccc(-c2cc(C(=O)NCCCCCCC(=O)NO)no2)cc1
IC50 [1]: 794 nM | IC50 [2]: 316 nM

CN(C)Cc1cn(Cc2ccc(C(=O)NO)cc2)c2ccccc12
IC50 [4]: 631 nM | IC50 [1]: 3.98 nM | IC50 [2]: 5.01 nM | IC50 (Histone deacetylase 8): 398 nM | IC50 (Histone deacetylase 2): 6310 nM | IC50 (Histone deacetylase 1): 1000 nM | IC50 [3]: 158 nM
